Measured values from the array DNA melting data of Ke et al. (doi:10.1101/2024.01.08.574731).

Key:
[1] = folding enthalpy; higher = less favourable; fluorescence melt of hairpins on a sequencing array, two-state fit; settings: sodium 0.088 M
Procedure, shortened: (§1)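 In 50 mM Na-HEPES pH 8.0 containing 25 mM NaCl, hairpins from the library on a sequenced MiSeq flow cell were imaged for Cy3 fluorescence at 2.5 °C steps up to 60 °C, with Cy3 and quencher oligos annealed. After normalisation to pre-quench Cy3 and to control constructs, two-state fits with bootstrapping gave melting temperature and folding enthalpy. Four replicates were combined by inverse-variance weighting, and fitted temperatures were shifted up by 9.35 °C to match UV melts.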

[2] = melting temperature; fluorescence melt of hairpins on a sequencing array, two-state fit, raised by 9.35 °C to match UV melts; settings: sodium 0.088 M
Procedure, shortened: as §1

Row | Sequence | folding enthalpy [1] [kcal/mol] | Tm [2] [°C]
1 | GCCCCGCGAAAGCGTTGC ((..(((....)))..)) | -9.75 | 33.5
2 | GCCCCTGGAAACAGAGGC (((.(((....))).))) | -27.7 | 46.3
3 | GCCCGAGGAAACTCAGGC (((.(((....))).))) | -27.2 | 45.1
4 | GCCCGCGAAAGCGGTGGC ((((((....)))..))) | -12.2 | 57.7
5 | GCCCGCGGAAACGCAGGC (((.(((....))).))) | -32.4 | 62.4
6 | GCCCGCGGAAACGCGGAC (.(((((....))))).) | -9.8 | 57
7 | GCCCGCTCGAAAGAGGGC (((..(((....)))))) | -40.6 | 54.6
8 | GCCCGGACGAAAGTCGGC (((..(((....)))))) | -14.5 | 50.9
9 | GCCCGGCGAAAGCAGAGC ((.(.((....)).).)) | -14.4 | 47.4
10 | GCCCGGCGAAAGCGGCGC ((.(.((....)).).)) | -21.1 | 64.6
11 | GCCCGTGGAAACACAGGC (((.(((....))).))) | -29.8 | 50.4
12 | GCCCGTGGAAACGTGGGC ((((..(....)..)))) | -31.2 | 54.9
13 | GCCCTAGAAATAGGGC ((((((....)))))) | -37.2 | 59.1
14 | GCCCTAGGAAACTAGGAC (.(((((....))))).) | -19.6 | 37.7
15 | GCCCTCCCGAAAGGGGGC (((..(((....)))))) | -16.1 | 58
16 | GCCCTCGAAAGAGAAGGC ((((((....)))..))) | -22.2 | 48.3
17 | GCCCTCGAAAGAGCAGGC ((((((....)))..))) | -24.8 | 44.9
18 | GCCCTCGAAAGAGCCGGC ((((((....)))..))) | -18.4 | 40.4
19 | GCCCTCGAAAGAGTAGGC ((((((....)))..))) | -29.5 | 49
20 | GCCCTCGAAAGAGTTGGC ((((((....)))..))) | -23.2 | 44
21 | GCCCTCGGAAACGGGGGC ((((.((....)).)))) | -32.7 | 66.9
22 | GCCCTGCGAAAGCAAAGC ((..(((....)))..)) | -6.64 | 29.2
23 | GCCCTGCGAAAGCACAGC ((..(((....)))..)) | -8.54 | 27.4

Row | Sequence | folding enthalpy [1] [kcal/mol] | Tm [2] [°C]
24 | GCCCTGCGAAAGCAGTGC ((.((((....)))).)) | -17.3 | 58.5
25 | GCCCTGCGAAAGCATGGC (((.(((....))).))) | -48.3 | 56.3
26 | GCCCTGCGAAAGCGGAGC ((.(.((....)).).)) | -15.5 | 51.5
27 | GCCCTGCGAAAGCTCGGC (((..((....))..))) | -19.3 | 46.9
28 | GCCCTGCGAAAGCTGTGC ((.(.((....)).).)) | -15.7 | 38.9
29 | GCCCTGGCGAAAGCCGGC (((..(((....)))))) | -11.1 | 52
30 | GCCCTGGGAAACCGGGGC ((((.((....)).)))) | -43.1 | 66.2
31 | GCCCTGTCGAAAGACGGC (((..(((....)))))) | -15.4 | 44.5
32 | GCCCTTCGAAAGAAGGC (((.(((....)))))) | -21.4 | 52.9
33 | GCCGAACCGAAAGGTGGC (((..(((....)))))) | -26.4 | 53.1
34 | GCCGAACGAAAGTTGGGC (((.(((....))).))) | -38.8 | 58.5
35 | GCCGAAGGAAACTCCGGC ((((.((....)).)))) | -28 | 48.3
36 | GCCGAAGGAAACTTCAGC ((.((((....)))).)) | -11.7 | 32.9
37 | GCCGACACGAAAGTGGGC (((..(((....)))))) | -24.5 | 53.1
38 | GCCGACGAAAGTCAGGGC ((((((....)))..))) | -36.8 | 55.1
39 | GCCGACGAAAGTCCCGGC ((((((....)))..))) | -20.9 | 49.6
40 | GCCGACGAAAGTCTAGGC ((((((....)))..))) | -34.1 | 52.7
41 | GCCGAGCGAAAGCACAGC ((.(.((....)).).)) | -15.1 | 40.1
42 | GCCGAGCGAAAGCGCAGC ((.(.((....)).).)) | -14.4 | 49.4
43 | GCCGAGCGAAAGCGTGGC (((..((....))..))) | -25.4 | 68.3
44 | GCCGAGCGAAAGCTGGC (((.(((....)))))) | -25.1 | 68.6
45 | GCCGAGGGAAACCCCAGC ((.(.((....)).).)) | -11.3 | 25.2
